Laboratory results taken from ChEMBL document CHEMBL1933023, “Novel immunomodulators based on an oxazolin-2-one-4-carboxamide scaffold” (Bioorg Med Chem Lett, 2012).

Columns and labels:
[1] = target: T1, Sphingosine 1-phosphate receptor 4 (Homo sapiens, UniProt O95977); assay: Agonist activity at human S1P4 expressed in CHO cells after 60 mins by [35S]GTPgammaS binding assay; format: functional, cell-based
T1 sequence (O95977 whole entry): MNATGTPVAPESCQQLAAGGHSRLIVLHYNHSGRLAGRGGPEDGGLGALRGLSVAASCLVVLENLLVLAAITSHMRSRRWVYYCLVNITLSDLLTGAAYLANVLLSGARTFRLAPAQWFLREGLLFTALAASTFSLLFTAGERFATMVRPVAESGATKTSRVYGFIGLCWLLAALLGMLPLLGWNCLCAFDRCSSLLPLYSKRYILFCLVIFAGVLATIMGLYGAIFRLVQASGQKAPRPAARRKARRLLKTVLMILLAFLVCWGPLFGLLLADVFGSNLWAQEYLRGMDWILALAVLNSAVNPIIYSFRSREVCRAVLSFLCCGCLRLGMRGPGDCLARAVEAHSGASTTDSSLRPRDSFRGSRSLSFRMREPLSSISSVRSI

S1P1 receptor = assay: Therapeutic index, ratio of TC50 for HLF cells to EC50 for S1P1 receptor; format: cell-based; conditions: human, read-out: TI
[2] = Ratio of TC50 for compound to FTY720 for HLF cells; format: ADME, cell-based; conditions: human
[3] = target: T2, Sphingosine 1-phosphate receptor 1 (Homo sapiens, UniProt P21453); assay: Agonist activity at EGFP-tagged S1P1 receptor expressed in human […] cells assessed as receptor internalization in endosomes after 60 mins; format: functional, cell-based
Procedure, shortened: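 S1P1 Redistribution assay measuring agonist activity; EC50 values reported in μM.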

[4] = Cytotoxicity against HLF cells; format: cell-based; conditions: human, read-out: TC50 (the source's name)
Procedure, shortened: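 Cytotoxicity was determined by the MTT method in HLF cells; TC50 values reported in μM.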

Mus musculus [5] = assay: Immunosuppressant activity in Balb/C mouse assessed as decrease in circulating CD3+ T cells at 10 mg/kg, po measured after 30 mins by flow cytometric analysis; format: functional, T-cell; parameters: scale not given: the % may be the effect or the level left
Procedure, shortened: (§1)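 Oral dosing of BALB/C mice at 0.1, 0.3, 1, 3 or 10 mg/kg. Peripheral blood CD3+ T cells were counted, and the result is expressed as percent decrease of CD3+ cells.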

Mus musculus [6] = assay: Immunosuppressant activity in Balb/C mouse assessed as decrease in circulating CD3+ T cells at 0.3 mg/kg, po measured after 30 mins by flow cytometric analysis; format: functional, T-cell; parameters: scale not given: the % may be the effect or the level left; procedure, shortened: as §1
Mus musculus [7] = assay: Immunosuppressant activity in Balb/C mouse assessed as decrease in circulating CD3+ T cells at 1 mg/kg, po measured after 30 mins by flow cytometric analysis; format: functional, T-cell; parameters: scale not given: the % may be the effect or the level left; procedure, shortened: as §1
Mus musculus [8] = assay: Immunosuppressant activity in Balb/C mouse assessed as decrease in circulating CD3+ T cells at 3 mg/kg, po measured after 30 mins by flow cytometric analysis; format: functional, T-cell; parameters: scale not given: the % may be the effect or the level left; procedure, shortened: as §1
Mus musculus [9] = assay: Immunosuppressant activity in po dosed Balb/C mouse assessed as decrease in circulating CD3+ T cells measured after 30 mins by flow cytometric analysis; format: functional, organism-based; conditions: T-cell; procedure, shortened: as §1
Mus musculus [10] = assay: Immunosuppressant activity in Balb/C mouse assessed as decrease in circulating CD3+ T cells at 0.1 mg/kg, po measured after 30 mins by flow cytometric analysis; format: functional, T-cell; parameters: scale not given: the % may be the effect or the level left; procedure, shortened: as §1
[11] = target: T2, Sphingosine 1-phosphate receptor 1; conditions: UOS2, 3 uM
[12] = target: T2, Sphingosine 1-phosphate receptor 1; conditions: UOS2, 10 uM

T2 sequence (P21453 whole entry): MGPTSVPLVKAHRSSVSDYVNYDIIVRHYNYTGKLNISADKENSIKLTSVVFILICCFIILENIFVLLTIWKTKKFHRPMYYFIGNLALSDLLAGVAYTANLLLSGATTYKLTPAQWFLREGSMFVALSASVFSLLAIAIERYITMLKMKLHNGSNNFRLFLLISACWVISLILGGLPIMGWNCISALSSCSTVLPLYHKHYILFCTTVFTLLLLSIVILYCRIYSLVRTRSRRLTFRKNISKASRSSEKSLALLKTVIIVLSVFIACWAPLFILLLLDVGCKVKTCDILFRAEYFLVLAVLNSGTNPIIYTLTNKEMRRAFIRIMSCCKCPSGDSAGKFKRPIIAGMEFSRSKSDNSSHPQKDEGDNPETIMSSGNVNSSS

SMILES	selectivity ratio (S1P1 receptor)	selectivity ratio [2]	EC50 ([3]; read-out: EC50) [µM]	CC50 [4] [µM]	also measured
CCCCCCCCc1ccc(CC[C@](N)(CO)COP(=O)(O)O)cc1 [FTY720-P]	–	–	–	–	IC50 [1]: 0.0022 µM
CC(C)(C)c1ccc(COc2ccc(CCC3(C(N)=O)COC(=O)N3)cc2)cc1 (stereo unspecified)	9.35	8	2.72	25.4	–
Cc1ccccc1COc1ccc(CCC2(C(N)=O)COC(=O)N2)cc1 (stereo unspecified)	–	–	–	–	EC50 ([3]; uos2): Not Active
NC(=O)C1(CCc2ccc(OCc3ccccc3Cl)cc2)COC(=O)N1 (stereo unspecified)	–	–	> 100	–	–
CCCCCCCCOc1ccc(CCC2(C(N)=O)COC(=O)N2)cc1 (stereo unspecified)	42.6	–	2.84	121	Activity (Mus musculus [5]): 84.3%; Activity (Mus musculus [6]): 1.7%; Activity (Mus musculus [7]): 20%; Activity (Mus musculus [8]): 53%; Activity (Mus musculus [9]): Dose-dependent effect
NC(=O)C1(CCc2ccc(OCCCc3ccccc3)cc2)COC(=O)N1 (stereo unspecified)	7.28	8	3.63	26.4	–
CCCCCCCCc1ccc(CCC(N)(CO)CO)cc1.Cl [FINGOLIMOD HYDROCHLORIDE]	–	–	–	3.15	Activity (Mus musculus [10]): 9.7%; Activity (Mus musculus [5]): 86.6%; Emax [11]: 37%; Activity (Mus musculus [6]): 47.2%; Activity (Mus musculus [7]): 79%; Activity (Mus musculus [8]): 80.7%; Emax [12]: 54%
NC(=O)C1(CCc2ccc(OCc3ccc(Cl)cc3)cc2)COC(=O)N1 (stereo unspecified)	25.4	8	1.1	27.9	–
